Series [1] has as its target T1, Progesterone receptor (Homo sapiens, UniProt P06401).
T1 sequence (P06401 whole entry): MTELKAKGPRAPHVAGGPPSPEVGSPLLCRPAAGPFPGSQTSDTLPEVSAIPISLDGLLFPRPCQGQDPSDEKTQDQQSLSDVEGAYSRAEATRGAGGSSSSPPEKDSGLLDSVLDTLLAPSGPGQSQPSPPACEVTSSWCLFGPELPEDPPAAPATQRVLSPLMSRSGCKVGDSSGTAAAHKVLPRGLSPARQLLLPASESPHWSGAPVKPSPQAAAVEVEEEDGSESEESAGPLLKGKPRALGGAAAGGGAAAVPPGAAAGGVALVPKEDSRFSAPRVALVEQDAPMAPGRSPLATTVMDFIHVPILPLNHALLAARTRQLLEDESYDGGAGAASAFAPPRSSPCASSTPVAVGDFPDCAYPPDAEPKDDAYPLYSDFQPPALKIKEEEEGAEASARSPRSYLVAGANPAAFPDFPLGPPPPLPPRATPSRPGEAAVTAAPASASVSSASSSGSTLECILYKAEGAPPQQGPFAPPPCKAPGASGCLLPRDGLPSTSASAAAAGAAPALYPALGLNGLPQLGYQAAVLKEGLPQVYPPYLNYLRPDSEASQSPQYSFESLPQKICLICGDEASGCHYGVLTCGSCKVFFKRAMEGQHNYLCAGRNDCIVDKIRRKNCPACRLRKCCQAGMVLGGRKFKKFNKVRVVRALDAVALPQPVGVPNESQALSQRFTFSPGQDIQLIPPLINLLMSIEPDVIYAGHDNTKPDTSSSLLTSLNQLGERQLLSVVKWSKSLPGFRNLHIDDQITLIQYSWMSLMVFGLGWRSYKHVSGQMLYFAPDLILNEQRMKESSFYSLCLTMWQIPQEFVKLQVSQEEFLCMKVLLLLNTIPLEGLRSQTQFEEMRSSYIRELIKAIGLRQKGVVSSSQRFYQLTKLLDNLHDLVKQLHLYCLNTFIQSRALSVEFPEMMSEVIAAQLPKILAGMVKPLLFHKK
The series can be described thus: Antagonist activity against the Progesterone Receptor (PR). The series is classed as functional. In a few lines: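 Antagonism run in CV-1 cells co-transfected with hPR and PRE-luciferase plasmids, with luciferase read-out; IC50 taken as the mean of at least duplicate determinations.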

Series [2] addresses T2, Progesterone receptor (Rattus norvegicus) (UniProt Q63449).
T2 sequence (whole entry): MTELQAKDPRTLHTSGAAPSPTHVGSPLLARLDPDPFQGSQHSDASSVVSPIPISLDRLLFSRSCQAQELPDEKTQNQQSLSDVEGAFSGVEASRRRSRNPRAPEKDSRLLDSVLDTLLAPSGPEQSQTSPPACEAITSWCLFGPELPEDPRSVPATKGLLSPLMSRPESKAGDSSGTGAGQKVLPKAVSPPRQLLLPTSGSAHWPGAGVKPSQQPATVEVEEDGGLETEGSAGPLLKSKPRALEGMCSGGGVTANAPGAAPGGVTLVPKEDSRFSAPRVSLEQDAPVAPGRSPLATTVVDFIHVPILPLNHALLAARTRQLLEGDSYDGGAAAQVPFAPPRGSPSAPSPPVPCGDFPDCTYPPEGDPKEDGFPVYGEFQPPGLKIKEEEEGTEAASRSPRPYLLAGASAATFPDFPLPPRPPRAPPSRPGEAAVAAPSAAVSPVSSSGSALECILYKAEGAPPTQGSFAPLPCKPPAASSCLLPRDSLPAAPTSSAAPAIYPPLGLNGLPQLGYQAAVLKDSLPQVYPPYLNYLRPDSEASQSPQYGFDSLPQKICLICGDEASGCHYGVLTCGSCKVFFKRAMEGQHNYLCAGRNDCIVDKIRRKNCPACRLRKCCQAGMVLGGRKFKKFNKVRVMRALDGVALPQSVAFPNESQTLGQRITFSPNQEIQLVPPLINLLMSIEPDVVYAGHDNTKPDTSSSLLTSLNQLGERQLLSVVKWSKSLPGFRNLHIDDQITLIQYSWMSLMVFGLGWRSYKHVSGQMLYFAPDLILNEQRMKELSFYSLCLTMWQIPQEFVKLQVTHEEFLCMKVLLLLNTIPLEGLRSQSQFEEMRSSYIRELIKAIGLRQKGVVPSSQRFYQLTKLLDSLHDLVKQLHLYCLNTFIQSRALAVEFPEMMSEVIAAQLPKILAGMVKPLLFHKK
Nature of the series: Inhibitory activity against progesterone receptor (PR) in ovariectomized mature female rat decidualization model. The series is classed as functional. In a few lines: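 Ovariectomized mature rats dosed orally for 7 days, with progesterone 5.6 mg/kg SC given alongside; vehicle-only controls. Decidual response (D/C) measured 24 h after the final treatment, seven animals per point. ED50 averaged from at least duplicate determinations.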

In series [3] the target is T1, Progesterone receptor. The series can be described thus: Antagonist activity against progesterone receptor (PR) in an assay using PRE-luciferase plasmid co-transfected CV-1 cells. The series is classed as functional, cell-based. In a few lines: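 CV-1 cells cotransfected with hPR and PRE-luciferase plasmids, luciferase read-out; IC50 averaged from at least duplicate determinations.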

The target in series [4] is T1, Progesterone receptor. The series can be described thus: Agonist activity against progesterone receptor (PR) in an alkaline phosphatase assay in the T47D human breast carcinoma cell line. The series is classed as functional, cell-based. The gist of the method:
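T47D human breast carcinoma cells scored for PR agonism via alkaline phosphatase read-out; EC50 taken as the mean of at least duplicate determinations.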

The target in series [5] is T1, Progesterone receptor. The series can be described thus: Antagonist activity against progesterone receptor (PR) in an alkaline phosphatase assay in the T47D human breast carcinoma cell line. The series is classed as functional, cell-based.
Series [6] has as its target Estrogen receptor (Homo sapiens, UniProt Q92731+P03372). The series can be described thus: Antagonist activity against the Estrogen Receptor (ER). The series is classed as functional.
The target in series [7] is T2, Progesterone receptor (Rattus norvegicus). Nature of the series: inhibitory activity against progesterone receptor (PR) in ovariectomized mature female rat complement C3 model. The series is classed as functional. In a few lines:
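Adult ovariectomized rats given oral doses; read-out is reversal of progestin down-regulation of estrogen-induced complement C3 synthesis in uterine epithelium. ED50 averaged from at least duplicate determinations.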

The nature of series [8]: Half life in female rats for a dose of 1 mg/kg administered intravenously. Also on record: dose 1 mg/kg, route intravenous. The series is classed as ADME, organism-based. Particulars: rat, in vivo, iv.
A short description of series [9]: Area under the curve (AUC) for the compound in female rats for a dose of 1 mg/kg administered intravenously. Particulars: rat, in vivo, iv. The series is classed as ADME, organism-based. Also on record: dose 1 mg/kg, route intravenous.
Series [10] can be described thus: Plasma clearance (Cl) for the compound in female rats for a dose of 1 mg/kg administered intravenously. The series is classed as ADME, organism-based. Particulars: rat, iv, read-out: Clp (converted). Also noted: dose 1 mg/kg, route intravenous.

This note sets out measurements from ChEMBL document CHEMBL1135816, “6-Aryl-1,4-dihydro-benzo[d][1,3]oxazin- 2-ones: a novel class of potent, selective, and orally active nonsteroidal progesterone receptor antagonists” (J Med Chem, 2002).

The structures appear in SMILES notation.

As to `CC1(C)OC(=O)Nc2ccc(-c3csc(C#N)c3)cc21`, the IC50 in [1] and in [3] was 6.7 nM each time. The ED50 (as a rule, the dose at which the effect has come halfway, by size or by number of responders) in [2] came to 1.7 mg/kg. Also, the EC50 – broadly, the midpoint of the concentration-response curve – in [4] amounted to 61.1 nM.
`CC1(C)OC(=O)Nc2ccc(-c3coc(C#N)c3)cc21`: the IC50 (in general, the point on the concentration scale where inhibition reaches its midpoint) in [1] is 40.2 nM; in [3], 40.2 nM; in [5] it was 8 nM. The 50% effect level in [2] (ED50) was put at a dose of 0.9 mg/kg.
Consider `CC1(C)OC(=O)Nc2ccc(-c3ccc(F)c(Cl)c3)cc21`, for which the ED50 in series [2] turned out to be 1 mg/kg; in series [7] it was 2.5 mg/kg. Moreover, the results for the IC50 in series [6] and in [5] were greater than 10000 nM and 23 nM, respectively.
In the case of `CC1(C)OC(=O)Nc2ccc(-c3cc(F)cc(C#N)c3)cc21`, the IC50 in series [1] was 15.9 nM; in series [6] it was greater than 10000 nM; in [3] it was 15.9 nM. Moreover, the ED50 in series [2] was 0.3 mg/kg; in [7], 1 mg/kg. For the same compound, in [8], the half-life (usually the time needed for the level to fall by half in the phase considered) is 7.7 h. Further, in series [4], the response was half-maximal at 90 nM (EC50). In [9], the AUC – broadly, the area under the concentration-time curve, a measure of exposure – is 3690 ng·h/mL. Also, in series [10], the clearance was 3.67 mL/min/kg.
